Data on nine compounds can be found in ChEMBL document CHEMBL4004789, “Isochromans and Related Constituents from the Endophytic Fungus Annulohypoxylon truncatum of Zizania caduciflora and Their Anti-Inflammatory Effects” (J Nat Prod, 2017).

SMILES strings stand for the structures. Calls of active or inactive are those of the source. No cut-off for these calls is given here.

The nature of data set [1]: Anti-inflammatory activity in C57BL/6 mouse BMDC assessed as inhibition of LPS-induced TNFalpha production pretreated for 1 hr followed by LPS-stimulation after 18 hrs by ELISA. The data set is classed as functional, cell-based. Put shortly: (§1)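 BMDCs came from wild-type C57BL/6 bone marrow, cultured 6 days with GM-CSF-containing J558L supernatant in RPMI 1640 with 10% FBS; loosely adherent cells were used. Cells were plated at 1 × 10⁵/well and pretreated 1 h with compound at 2, 5, 10, 25 and 50 μM. Stimulation was 10 ng/mL S. minnesota LPS. Murine cytokine in 18 h supernatants was measured by ELISA. Mean + SD, ≥3 independent experiments in triplicate.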
In general terms: In an ELISA, binding on a coated surface is turned into a signal by an enzyme label.

The nature of data set [2]: Anti-inflammatory activity in C57BL/6 mouse BMDC assessed as inhibition of LPS-induced IL12 p40 production pretreated for 1 hr followed by LPS-stimulation after 18 hrs by ELISA. Type of data set: functional, cell-based. Put shortly: as §1
The nature of data set [3]: Cytotoxicity against C57BL/6 mouse BMDC at 50 uM after 24 hrs by CCK8 assay. Type of data set: cell-based. Summed up:
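GM-CSF-derived C57BL/6 BMDCs were seeded at ~1 × 10⁴ cells/well and cultured overnight. Compound was added across a dose series for 24 h. CCK-8 reagent was then added for 1 h, and absorbance at 450 nm was read as viable cell number. Triplicate wells.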
(In general: Tetrazolium assays rely on reduction of a dye to a coloured formazan, in cell work by metabolically active cells.)

The nature of data set [4]: Anti-inflammatory activity in C57BL/6 mouse BMDC assessed as inhibition of LPS-induced IL-6 production pretreated for 1 hr followed by LPS-stimulation after 18 hrs by ELISA. The data set is classed as functional, cell-based. Put shortly: as §1
Data set [5] concerns BMDC. As to the kind of experiment: Anti-inflammatory activity in C57BL/6 mouse BMDC assessed as inhibition of LPS-induced TNFalpha production at 50 uM pretreated for 1 hr followed by LPS-stimulation after 18 hrs by ELISA. The data set is classed as functional, cell-based. Put shortly:
(§2)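 Wild-type C57BL/6 mouse bone marrow cells were grown 6 days in RPMI 1640 with 10% FBS, 50 μM β-ME, 2 mM glutamine and 3% J558L supernatant (GM-CSF). Non-adherent DCs were plated at 1 × 10⁵/well and given compound at 50 μM for 1 h. They were then stimulated with 10 ng/mL Salmonella minnesota LPS. Supernatant cytokine was measured by ELISA at 18 h. Mean + SD, ≥3 independent experiments in triplicate.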

Data set [6] concerns BMDC. As to the kind of experiment: Anti-inflammatory activity in C57BL/6 mouse BMDC assessed as inhibition of LPS-induced IL12 p40 production at 50 uM pretreated for 1 hr followed by LPS-stimulation after 18 hrs by ELISA. The data set is classed as functional, cell-based. Summed up:
as §2

Data set [7] concerns BMDC. As to the kind of experiment: Anti-inflammatory activity in C57BL/6 mouse BMDC assessed as inhibition of LPS-induced IL-6 production at 50 uM pretreated for 1 hr followed by LPS-stimulation after 18 hrs by ELISA. Type of data set: functional, cell-based. Put shortly:
as §2

By IC50 is commonly meant the concentration that inhibits the measured activity by half.

Take `COc1c(O)cc2c(c1O)CO[C@H](C)C2`: the IC50 in data set [1], in data set [2] and in data set [4] was above 100 µM throughout. Also, the Activity entry in data set [3] was “Non-Toxic”.

Turning to `COc1c2c(cc(O)c1O[C@H]1O[C@H](CO)[C@@H](O)[C@H]1O)C[C@@H](C)OC2`, the 50% inhibitory concentration (IC50) in data set [1], in data set [2] and in data set [4] was above 100 µM throughout. Moreover, in data set [3], the Activity result is listed as “Non-Toxic”.

For `Cc1ccc2c(c1O)C(=O)O[C@H](C)C2`, the half-inhibitory concentration (IC50) in data set [1], in data set [2] and in data set [4] was above 100 µM in each case. In addition, the Activity entry in data set [3] is “Non-Toxic”.

With `COc1cc2c(c(O)c1O)CO[C@H](C)[C@H]2O`, the half-inhibitory concentration (IC50) in data set [1], in data set [2] and in data set [4] was above 100 µM each time. Moreover, the Activity result in data set [3] is reported as “Non-Toxic”.

For the compound `COc1cc2c(c(O)c1OC)CO[C@H](C)C2`, the IC50 in data set [1], in data set [2] and in data set [4] was above 100 µM throughout. In addition, the Activity result in data set [3] is listed as “Non-Toxic”.

Take `COc1cc2c(c(O)c1OC)CO[C@H](C)[C@H]2O`: the IC50 in data set [1], in data set [2] and in data set [4] was above 100 µM each time. In addition, the Activity result in data set [3] is given as “Non-Toxic”.

Consider `C[C@@H]1Cc2cc(O)cc(O)c2CO1`, for which the half-inhibitory concentration (IC50) in data set [1], in data set [2] and in data set [4] was above 100 µM each time. In addition, the Activity result in data set [3] is “Non-Toxic”.

Consider `C[S+]([O-])c1ccc(-c2nc(-c3ccc(F)cc3)c(-c3ccncc3)[nH]2)cc1` (stereo not drawn) [SB-203580], for which the IC50 in data set [1] is 7.2 µM; in data set [2] it was 5 µM; in data set [4], 3.5 µM.

As to `C[C@@H]1CC2=C(CO1)C(=O)[C@](C)(O)[C@@H](O)C2`, the inhibition result in the data set on BMDC [5], with BMDC [6] and in the data set on BMDC [7] was “Active” in each case. The IC50 stood at 37.6 µM in data set [1], 19.4 µM in data set [2] and 5.3 µM in data set [4]. Moreover, the Activity entry in data set [3] is listed as “Non-Toxic”.
